Legend:
Assay type in all cases: cell-based
Tubulin (Homo sapiens) [1] = target: T1, Tubulin (Homo sapiens) (UniProt P68371+Q9H4B7+P0DPH7+P68366+Q13509+Q71U36+P04350+Q3ZCM7+P07437+P68363+Q9BQE3+Q6PEY2+Q13885+Q9BVA1+Q9BUF5); assay: Stabilization of microtubules in human QBI293 cells assessed as fold change in acetylated tubulin levels at 1 uM after 4 hrs by ELISA relative to DMSO
Summary of the method: (§1)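 QBI293 cells were grown in DMEM with 10% FBS, 2 mM L-glutamine and penicillin/streptomycin, then plated at 6 × 10^5 cells/well and left overnight. Medium was replaced with fresh medium holding vehicle (DMSO) or compound, and cells were incubated 4 h. Whole-cell extract supernatants were protein-normalized by BCA assay. AcTub and α-tubulin were quantified by ELISA against standard curves. Values are fold-change over DMSO, analysed by one-way ANOVA.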

Tubulin (Homo sapiens) [2] = target: T1, Tubulin (Homo sapiens); assay: Stabilization of microtubules in human QBI293 cells assessed as fold change in acetylated tubulin levels at 10 uM after 4 hrs by ELISA relative to DMSO; summary of the method: as §1
Tubulin (Homo sapiens) [3] = target: T1, Tubulin (Homo sapiens); assay: Stabilization of microtubules in human QBI293 cells assessed as fold change in alpha tubulin levels at 1 uM after 4 hrs by ELISA relative to DMSO; summary of the method: as §1
Tubulin (Homo sapiens) [4] = target: T1, Tubulin (Homo sapiens); assay: Stabilization of microtubules in human QBI293 cells assessed as fold change in alpha tubulin levels at 10 uM after 4 hrs by ELISA relative to DMSO; summary of the method: as §1
Tubulin (Homo sapiens) [5] = target: T1, Tubulin (Homo sapiens); assay: Stabilization of microtubules in human QBI293 cells assessed as fold change in acetylated tubulin levels at 1 uM after 4 hrs by ELISA relative to cevipabulin
Tubulin (Homo sapiens) [6] = target: T1, Tubulin (Homo sapiens); assay: Stabilization of microtubules in human QBI293 cells assessed as fold change in acetylated tubulin levels at 10 uM after 4 hrs by ELISA relative to cevipabulin
Tubulin (Homo sapiens) [7] = target: T1, Tubulin (Homo sapiens); assay: Stabilization of microtubules in human QBI293 cells assessed as increase in acetylated tubulin levels after 4 hrs by ELISA
Summary of the method: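 QBI293 cells are grown in DMEM with 10% FBS, 2 mM L-glutamine and penicillin/streptomycin, plated at 6 × 10^5 cells/well and incubated overnight. […] Acetyl- and total α-tubulin in whole-cell extract supernatants are measured by ELISA against standard curves, with protein by BCA. Values are fold-change over DMSO; AcTub is also given relative to 100 nM cevipabulin positive control. Significance is by one-way ANOVA.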

Compound	fold change (FC) (Tubulin (Homo sapiens) [1])	fold change (FC) (Tubulin (Homo sapiens) [2])	fold change (FC) (Tubulin (Homo sapiens) [3])	fold change (FC) (Tubulin (Homo sapiens) [4])	fold change (FC) (Tubulin (Homo sapiens) [5])	fold change (FC) (Tubulin (Homo sapiens) [6])	Activity (Tubulin (Homo sapiens) [7])
CC(C)[C@@H](C)Nc1c(-c2ccc(C#N)cc2F)c(Cl)nc2ncnn12 (stereo in doubt; 67)	2.79	3.42	0.99	0.93	0.61	0.75	–
Fc1cc(F)c(-c2c(Cl)nc3ncnn3c2NC2CC2)c(F)c1	1.17	1.27	1.2	1.26	0.07	0.07	–
C[C@H](Nc1c(Cc2c(F)cc(F)cc2F)c(Cl)nc2ncnn12)C(F)(F)F	1.26	1.43	1.01	1.05	0.09	0.1	–
C[C@H](Nc1c(-c2c(F)cc([N+](=O)[O-])cc2F)c(Cl)nc2ncnn12)C(F)(F)F	3.24	6.65	0.96	0.94	0.6	1.23	Dose-dependent effect
CC(C)[C@H](C)Nc1c(-c2c(F)cc(F)cc2F)c(Cl)nc2ncnn12	–	–	–	–	–	–	Dose-dependent effect
C[C@H](Nc1c(-c2ccc(F)cc2F)c(Cl)nc2ncnn12)C(F)(F)F	1.54	3.19	0.99	0.86	0.13	0.27	Dose-dependent effect
Fc1cc(F)c(-c2c(Cl)nc3ncnn3c2N2CCC2)c(F)c1	0.98	1.22	0.96	1.17	0.26	0.32	Dose-dependent effect
C[C@H](Nc1c(-c2cc(F)ccc2F)c(Cl)nc2ncnn12)C(F)(F)F	1.4	4.1	1.05	0.9	0.07	0.22	Dose-dependent effect
C[C@H](Nc1c(-c2c(F)cc(F)cc2F)c(Cl)nc2ncnn12)C(F)(F)F	–	–	–	–	–	–	Dose-dependent effect
CC(Oc1c(-c2c(F)cc(F)cc2F)c(Cl)nc2ncnn12)C(F)(F)F (configuration not stated)	0.91	1.01	1.03	1.04	0.19	0.21	–
CCCNc1c(-c2c(F)cc(F)cc2F)c(Cl)nc2ncnn12	1.15	1.14	1.14	0.86	0.27	0.26	–
Fc1cc(F)c(-c2c(Cl)nc3ncnn3c2Nc2ccccc2)c(F)c1	1.14	1.05	1.1	0.96	0.09	0.08	–
CC(Nc1c(-c2c(F)cc(F)cc2F)c(Cl)nc2ncnn12)C(F)F (configuration not stated)	1.28	1.82	1.19	1.17	0.3	0.35	Dose-dependent effect
C[C@H](Nc1c(-c2c(F)cc(C(F)(F)F)cc2F)c(Cl)nc2ncnn12)C(F)(F)F	1.09	1.39	1.06	1.02	0.13	0.16	Dose-dependent effect
C[C@H](Nc1c(-c2cc(F)cc(F)c2)c(Cl)nc2ncnn12)C(F)(F)F	1.52	3.97	1.12	1.12	0.12	0.3	Dose-dependent effect

— ChEMBL document CHEMBL4732138, “Evaluation of the Structure-Activity Relationship of Microtubule-Targeting 1,2,4-Triazolo[1,5-a]pyrimidines Identifies New Candidates for Neurodegenerative Tauopathies” (J Med Chem, 2021)
